In ChEMBL document CHEMBL4002556, “Acetophenone Monomers from Acronychia trifoliolata” (J Nat Prod, 2016):

What was measured:
Type in all cases: functional, cell-based
A549 = experiment: Cytotoxicity against human A549 cells assessed as growth inhibition after 48 hrs by SRB assay; conditions: A549, 48 h
How it was run: (§1)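 Sulforhodamine B (SRB) read-out of antiproliferative effect. IC50 is the concentration giving 50% reduction relative to untreated cells, determined separately for each cell line.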

[1] = Cytotoxicity against human KBVIN cells assessed as growth inhibition after 48 hrs by SRB assay; how it was run: as §1
KB = experiment: Cytotoxicity against human KB cells assessed as growth inhibition after 48 hrs by SRB assay; how it was run: as §1
MCF7 = experiment: Cytotoxicity against human MCF7 cells assessed as growth inhibition after 48 hrs by SRB assay; conditions: MCF7, 48 h
MDA-MB-231 = experiment: Cytotoxicity against human MDA-MB-231 cells assessed as growth inhibition after 48 hrs by SRB assay; conditions: MDA-MB-231, 48 h; how it was run: as §1

In the case of COc1c2c(c(CC=C(C)C)c(O)c1C(C)=O)OC(C)(C)C(O)C2 (stereo not drawn), the IC50 (A549) is reported as 26.6 µM, the IC50 [1] is reported as 19.2 µM and the IC50 (KB) is reported as 25.6 µM. It also gave an IC50 (MCF7) of 30.8 µM and an IC50 (MDA-MB-231) greater than 40 µM.

In the case of COc1c(CC=C(C)C)c(O)c2c(c1C(C)=O)OC(C)(C)C(O)C2 (stereo not drawn), the IC50 (A549) is reported as greater than 40 µM, the IC50 [1] is reported as greater than 40 µM and the IC50 (KB) is reported as greater than 40 µM. The IC50 (MCF7) was greater than 40 µM and the IC50 (MDA-MB-231) was greater than 40 µM.

Work on CC(=O)O[C@H]1C(=O)[C@@]2(C)[C@H]([C@H](OC(=O)c3ccccc3)[C@]3(O)C[C@H](OC(=O)[C@H](O)[C@@H](NC(=O)c4ccccc4)c4ccccc4)C(C)=C1C3(C)C)[C@]1(OC(C)=O)CO[C@@H]1C[C@@H]2O [PACLITAXEL] yielded an IC50 (A549) of 0.00099 µM, an IC50 [1] of 1.9 µM and an IC50 (KB) of 0.0008 µM.

COc1c(CC=C(C)C)c2c(c(O)c1C(C)=O)CC(C(C)(C)O)O2 (stereo not drawn) showed an IC50 (A549) greater than 40 µM, an IC50 [1] greater than 40 µM and an IC50 (KB) greater than 40 µM. It also gave an IC50 (MCF7) greater than 40 µM and an IC50 (MDA-MB-231) greater than 40 µM.

Molecule COc1c(CC=C(C)C)c2c(c(O)c1C(C)=O)CC(O)C(C)(C)O2 (stereo not drawn) has an IC50 (A549) greater than 40 µM, an IC50 [1] of 39.7 µM and an IC50 (KB) of 38.5 µM. It also gave an IC50 (MCF7) greater than 40 µM and an IC50 (MDA-MB-231) greater than 40 µM.

Molecule COc1c2c(c(CC=C(C)C)c(O)c1C(C)=O)OC(C(C)(C)O)C2 (stereo not drawn) has an IC50 (A549) greater than 40 µM, an IC50 [1] greater than 40 µM and an IC50 (KB) greater than 40 µM. It also gave an IC50 (MCF7) greater than 40 µM and an IC50 (MDA-MB-231) greater than 40 µM.

In the case of COc1c2c(c(CCC(C)C)c(O)c1C(C)=O)OC(C)(C)C(O)C2 (stereo not drawn), the IC50 (A549) is reported as 19.9 µM, the IC50 [1] is reported as 16.2 µM and the IC50 (KB) is reported as 20.4 µM. For the same molecule, the IC50 (MCF7) was 19.4 µM and the IC50 (MDA-MB-231) was 22.6 µM.
